Consider eight compounds from ChEMBL document CHEMBL1136869, “2-Cyclohexylcarbonylbenzimidazoles as potent, orally available and brain-penetrable opioid receptor-like 1 (ORL1) antagonists” (Bioorg Med Chem Lett, 2009).

Active and inactive are the calls of the source.

Data set [1] in a line: Ratio of drug level in mouse brain to plasma at 30 mg/kg, po after 1 hr. The format is ADME, organism-based. On the set-up: dose 30 mg/kg, route oral.
For data set [2], the system named is Brain. Put plainly: Drug level in mouse brain at 30 mg/kg, po after 1 hr. On the set-up: dose 30 mg/kg, route oral. To be noted: in vivo. The format is ADME, organism-based.
Data set [3] can be described thus: Drug level in mouse plasma at 30 mg/kg, po after 1 hr. The format is ADME, organism-based. On the set-up: dose 30 mg/kg, route oral.
Data set [4] in a line: Distribution coefficient, log D at pH 7.4 by shake flask method. The format is physicochemical. The conditions noted are these: octanol/water.
The target of data set [5] is Voltage-gated inwardly rectifying potassium channel KCNH2 (Homo sapiens, UniProt Q12809). Put plainly: Displacement of [35S]MK499 from human ERG expressed in HEK293 cells.
Data set [6] concerns the target T1, Nociceptin receptor (Homo sapiens, UniProt P41146). Kind of data set: Displacement of [125I]Tyr14-NC/OFQ from ORL1 receptor. (In general: Loss of bound radioactivity is the signal in a displacement assay; it reports binding, not function.)
For data set [7], the target named is T1, Nociceptin receptor. Kind of data set: Antagonist activity against ORL1 receptor by [S35]GTPgammaS binding. The format is functional. Background: Binding of GTPγS marks nucleotide exchange on a G protein.
The nature of data set [8]: Metabolic stability in human liver microsomes assessed as parent compound remaining at 1 uM after 30 mins. It counts as ADME, Microsome. The conditions noted are these: read-out: Stability. For orientation: Microsomes from liver hold many membrane-bound enzymes, among them those of drug oxidation.
A short description of data set [9]: Half life in monkey at 3 mg/kg, po and 1 mg/kg, iv. It counts as ADME, organism-based, Macaca mulatta. To be noted: rhesus monkey, in vivo.
Data set [10] has as its target Delta-type opioid receptor (Homo sapiens, UniProt P41143). Kind of data set: Displacement of [3H]naltrindole from human delta opioid receptor expressed in CHO cells.
Data set [11] in a line: Half life in rat at 3 mg/kg, po and 1 mg/kg, iv. The format is ADME, organism-based. The conditions noted are these: in vivo.
Data set [12] can be described thus: Oral bioavailability in dog at 3 mg/kg. It counts as ADME, organism-based, Canis lupus familiaris. To be noted: in vivo.
Data set [13] concerns the target Cannabinoid receptor 2 (Homo sapiens) (UniProt P34972). Put plainly: Inhibition of CB2 receptor at 10 uM.
The target of data set [14] is T2, Alpha-1D adrenergic receptor (Homo sapiens) (UniProt P25100).
T2 sequence (whole entry): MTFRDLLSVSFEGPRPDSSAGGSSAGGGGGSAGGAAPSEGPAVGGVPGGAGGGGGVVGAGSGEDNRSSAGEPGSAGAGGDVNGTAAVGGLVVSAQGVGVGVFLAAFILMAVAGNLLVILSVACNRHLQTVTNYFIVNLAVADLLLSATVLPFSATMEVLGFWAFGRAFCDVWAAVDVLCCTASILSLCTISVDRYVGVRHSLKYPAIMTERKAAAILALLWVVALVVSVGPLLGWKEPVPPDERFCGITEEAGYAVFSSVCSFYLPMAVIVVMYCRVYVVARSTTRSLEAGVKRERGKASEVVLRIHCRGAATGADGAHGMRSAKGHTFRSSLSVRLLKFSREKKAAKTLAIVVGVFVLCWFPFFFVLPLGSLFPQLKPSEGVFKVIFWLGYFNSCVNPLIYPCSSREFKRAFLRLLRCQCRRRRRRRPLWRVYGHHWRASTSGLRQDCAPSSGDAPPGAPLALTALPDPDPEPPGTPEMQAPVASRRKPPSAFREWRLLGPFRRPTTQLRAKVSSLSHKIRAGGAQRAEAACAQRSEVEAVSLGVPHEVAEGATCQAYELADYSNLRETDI
Put plainly: Inhibition of adrenergic Alpha-1D receptor at 10 uM.

Data set [15] can be described thus: Oral bioavailability in rat at 3 mg/kg. The format is ADME, organism-based. The conditions noted are these: in vivo.
The nature of data set [16]: Oral bioavailability in monkey at 3 mg/kg. The format is ADME, organism-based, Macaca mulatta. To be noted: rhesus monkey, in vivo.
The next data set concerns Canis familiaris. Put plainly: Toxic effect in anesthetized dog assessed as incidence of cardiovascular events at 10 mg/kg, iv. The format is toxicity, organism-based, Canis lupus familiaris. On the set-up: dose 10 mg/kg, route intravenous. The conditions noted are these: in vivo.
Data set [17] is described as follows: Clearance in rat at 3 mg/kg, po and 1 mg/kg, iv. The format is ADME, organism-based. The conditions noted are these: in vivo.
Data set [18] can be described thus: Inhibition of adrenergic alpha1 receptor at 10 uM.
Data set [19] in a line: Plasma concentration in mouse at 3 mg/kg, sc after 30 mins. The format is ADME, organism-based. On the set-up: dose 3 mg/kg, route subcutaneous.
Data set [20] is described as follows: Cmax in dog at 10 mg/kg, iv. The format is ADME, organism-based, Canis lupus familiaris. On the set-up: dose 10 mg/kg, route intravenous. The conditions noted are these: in vivo.
A short description of data set [21]: Ratio of drug level in brain to plasma of mouse at 3 mg/kg, sc after 30 mins. It counts as ADME, organism-based. On the set-up: dose 3 mg/kg, route subcutaneous. In a few lines:
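Mice dosed subcutaneously at 3 mg/kg; brain and plasma sampled 30 min after dosing. Brain level measured as nmol/g tissue alongside plasma concentration; value is the brain-to-plasma (b/p) ratio of these two levels.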

A short description of data set [22]: Clearance in monkey at 3 mg/kg, po and 1 mg/kg, iv. It counts as ADME, organism-based, Macaca mulatta. To be noted: rhesus monkey, in vivo.
For a further data set, the target named is Mu-type opioid receptor (Homo sapiens, UniProt P35372). Kind of data set: Displacement of [3H]diprenorphin from human mu opioid receptor expressed in CHO cells. The format is cell-based. An outline of the steps: (§1)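 Radioligand displacement in CHO cells stably expressing cloned human opioid receptors: [3H]diprenorphin for mu and [3H]U69593 for kappa. IC50 values were reported.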

In the next data set the test system is Rattus norvegicus. Put plainly: Antihyperalgesic activity in rat assessed as inhibition of carrageenan-induced hyperalgesia at 30 mg/kg, sc after 1 hr. On the set-up: dose 30 mg/kg. It counts as functional, organism-based. In a few lines: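 Rats received carrageenin (0.15 ml, 3%) by intraplantar injection 3 h before testing. Compound was given sc, and testing followed 1 h later. Responses to a noxious mechanical stimulus were scored, with significance set at P < 0.05.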

In data set [23] the target is T3, High affinity choline transporter 1 (Homo sapiens) (UniProt Q9GZV3).
T3 sequence (whole entry): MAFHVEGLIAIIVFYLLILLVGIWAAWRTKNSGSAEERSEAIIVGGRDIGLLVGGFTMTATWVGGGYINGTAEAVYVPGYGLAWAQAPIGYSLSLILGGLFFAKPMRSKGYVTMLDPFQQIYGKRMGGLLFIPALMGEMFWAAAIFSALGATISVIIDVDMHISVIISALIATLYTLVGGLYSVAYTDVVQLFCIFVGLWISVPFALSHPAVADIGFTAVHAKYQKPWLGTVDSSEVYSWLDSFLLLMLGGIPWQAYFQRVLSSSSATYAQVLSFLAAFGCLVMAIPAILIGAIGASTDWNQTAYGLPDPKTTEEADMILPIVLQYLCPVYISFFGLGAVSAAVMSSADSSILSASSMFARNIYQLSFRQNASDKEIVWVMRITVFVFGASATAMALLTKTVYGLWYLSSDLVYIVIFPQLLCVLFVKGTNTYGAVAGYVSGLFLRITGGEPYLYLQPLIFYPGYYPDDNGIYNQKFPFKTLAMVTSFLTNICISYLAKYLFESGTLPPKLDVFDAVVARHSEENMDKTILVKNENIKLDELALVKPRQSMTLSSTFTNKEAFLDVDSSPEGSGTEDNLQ
Kind of data set: Inhibition of choline transporter at 10 uM.

Data set [24] in a line: Half life in dog at 3 mg/kg, po and 1 mg/kg, iv. The conditions noted are these: in vivo. It counts as ADME, organism-based, Canis lupus familiaris.
Data set [25] addresses Kappa-type opioid receptor (Homo sapiens, UniProt P41145). Put plainly: Displacement of [3H]U69593 from human kappa opioid receptor expressed in CHO cells. The format is cell-based. In a few lines: as §1
Data set [26] has as its system Brain. Kind of data set: Drug level in mouse brain at 3 mg/kg, sc after 30 mins. The format is ADME, organism-based. On the set-up: dose 3 mg/kg, route subcutaneous. To be noted: in vivo, 0.5 h.
The nature of data set [27]: Clearance in dog at 3 mg/kg, po and 1 mg/kg, iv. It counts as ADME, organism-based, Canis lupus familiaris. The conditions noted are these: in vivo.
Data set [28] deals with Histamine H3 receptor (Homo sapiens) (UniProt Q9Y5N1). Put plainly: Inhibition of histamine H3 receptor at 10 uM.
Histamine H3 receptor (Homo sapiens), sequence (Q9Y5N1 whole entry): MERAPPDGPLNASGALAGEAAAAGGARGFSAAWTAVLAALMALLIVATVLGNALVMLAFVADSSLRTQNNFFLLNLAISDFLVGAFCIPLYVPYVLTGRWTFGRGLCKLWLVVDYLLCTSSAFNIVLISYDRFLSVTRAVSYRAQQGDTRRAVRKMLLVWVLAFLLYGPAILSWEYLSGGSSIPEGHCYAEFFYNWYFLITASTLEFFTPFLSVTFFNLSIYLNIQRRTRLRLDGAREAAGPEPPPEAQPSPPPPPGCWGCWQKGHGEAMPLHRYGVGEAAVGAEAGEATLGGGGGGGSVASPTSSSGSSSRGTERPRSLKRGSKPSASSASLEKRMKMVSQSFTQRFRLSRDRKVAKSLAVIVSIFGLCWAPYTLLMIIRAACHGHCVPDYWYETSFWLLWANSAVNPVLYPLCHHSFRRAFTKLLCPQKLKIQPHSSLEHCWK

Voltage-gated inwardly rectifying potassium channel KCNH2, sequence (Q12809 whole entry): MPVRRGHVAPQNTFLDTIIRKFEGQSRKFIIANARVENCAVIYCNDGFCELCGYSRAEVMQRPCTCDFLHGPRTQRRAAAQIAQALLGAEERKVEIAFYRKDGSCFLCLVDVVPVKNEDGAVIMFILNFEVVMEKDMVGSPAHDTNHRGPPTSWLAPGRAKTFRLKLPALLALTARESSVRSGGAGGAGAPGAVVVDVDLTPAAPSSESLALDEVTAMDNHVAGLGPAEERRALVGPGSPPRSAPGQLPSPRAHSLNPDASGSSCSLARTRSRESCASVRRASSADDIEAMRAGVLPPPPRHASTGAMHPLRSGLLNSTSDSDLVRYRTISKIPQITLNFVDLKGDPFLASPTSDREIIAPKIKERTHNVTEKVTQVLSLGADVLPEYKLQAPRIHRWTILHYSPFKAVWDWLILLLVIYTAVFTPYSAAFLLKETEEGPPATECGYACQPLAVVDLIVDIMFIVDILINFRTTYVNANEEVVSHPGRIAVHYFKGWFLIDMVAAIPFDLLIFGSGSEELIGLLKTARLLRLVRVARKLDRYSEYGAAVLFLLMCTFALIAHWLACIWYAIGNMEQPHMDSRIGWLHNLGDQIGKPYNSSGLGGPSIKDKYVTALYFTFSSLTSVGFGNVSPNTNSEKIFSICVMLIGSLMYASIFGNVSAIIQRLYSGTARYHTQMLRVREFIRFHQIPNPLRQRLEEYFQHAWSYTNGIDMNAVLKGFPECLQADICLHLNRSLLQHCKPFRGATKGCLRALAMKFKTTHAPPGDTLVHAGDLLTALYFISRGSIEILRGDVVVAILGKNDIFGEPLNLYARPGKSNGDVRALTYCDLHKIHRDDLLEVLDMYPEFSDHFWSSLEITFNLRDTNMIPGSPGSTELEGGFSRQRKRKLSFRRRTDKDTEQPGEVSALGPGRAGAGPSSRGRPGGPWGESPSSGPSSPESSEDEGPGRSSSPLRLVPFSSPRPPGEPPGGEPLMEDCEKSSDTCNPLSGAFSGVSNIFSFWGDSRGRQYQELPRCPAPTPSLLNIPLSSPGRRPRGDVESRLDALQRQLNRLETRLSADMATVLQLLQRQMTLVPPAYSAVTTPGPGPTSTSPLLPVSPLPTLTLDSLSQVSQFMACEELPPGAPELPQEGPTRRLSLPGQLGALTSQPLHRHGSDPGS
T1 sequence (P41146 whole entry): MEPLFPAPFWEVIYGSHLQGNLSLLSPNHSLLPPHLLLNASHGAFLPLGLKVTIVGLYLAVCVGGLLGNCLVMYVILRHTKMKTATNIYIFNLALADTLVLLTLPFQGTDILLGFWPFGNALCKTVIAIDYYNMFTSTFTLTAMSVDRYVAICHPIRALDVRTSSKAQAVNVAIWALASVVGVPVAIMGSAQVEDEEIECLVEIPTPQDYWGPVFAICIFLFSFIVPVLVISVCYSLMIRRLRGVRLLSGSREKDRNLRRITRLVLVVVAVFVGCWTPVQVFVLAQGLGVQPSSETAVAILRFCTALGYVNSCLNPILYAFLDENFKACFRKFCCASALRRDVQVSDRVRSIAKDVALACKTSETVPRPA
Delta-type opioid receptor, sequence (P41143 whole entry): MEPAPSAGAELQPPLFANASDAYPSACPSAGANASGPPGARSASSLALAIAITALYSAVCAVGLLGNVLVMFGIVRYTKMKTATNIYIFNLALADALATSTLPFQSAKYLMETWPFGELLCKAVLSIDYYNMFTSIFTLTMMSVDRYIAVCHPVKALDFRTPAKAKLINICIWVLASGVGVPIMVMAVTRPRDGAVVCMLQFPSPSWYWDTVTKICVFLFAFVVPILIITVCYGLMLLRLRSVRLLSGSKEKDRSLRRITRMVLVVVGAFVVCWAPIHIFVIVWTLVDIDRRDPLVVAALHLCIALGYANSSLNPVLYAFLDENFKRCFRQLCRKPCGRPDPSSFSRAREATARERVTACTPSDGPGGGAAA
Mu-type opioid receptor, sequence (P35372 whole entry): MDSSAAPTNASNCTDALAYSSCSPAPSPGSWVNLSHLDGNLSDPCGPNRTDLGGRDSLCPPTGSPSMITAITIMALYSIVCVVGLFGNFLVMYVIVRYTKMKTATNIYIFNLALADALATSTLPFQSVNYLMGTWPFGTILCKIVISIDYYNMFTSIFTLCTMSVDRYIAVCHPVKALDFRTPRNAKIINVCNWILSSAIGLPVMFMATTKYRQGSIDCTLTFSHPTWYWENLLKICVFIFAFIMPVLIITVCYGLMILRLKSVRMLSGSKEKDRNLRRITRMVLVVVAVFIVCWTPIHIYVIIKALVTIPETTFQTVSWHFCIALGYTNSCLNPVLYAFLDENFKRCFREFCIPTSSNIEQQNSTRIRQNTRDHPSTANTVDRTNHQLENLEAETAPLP
Kappa-type opioid receptor, sequence (P41145 whole entry): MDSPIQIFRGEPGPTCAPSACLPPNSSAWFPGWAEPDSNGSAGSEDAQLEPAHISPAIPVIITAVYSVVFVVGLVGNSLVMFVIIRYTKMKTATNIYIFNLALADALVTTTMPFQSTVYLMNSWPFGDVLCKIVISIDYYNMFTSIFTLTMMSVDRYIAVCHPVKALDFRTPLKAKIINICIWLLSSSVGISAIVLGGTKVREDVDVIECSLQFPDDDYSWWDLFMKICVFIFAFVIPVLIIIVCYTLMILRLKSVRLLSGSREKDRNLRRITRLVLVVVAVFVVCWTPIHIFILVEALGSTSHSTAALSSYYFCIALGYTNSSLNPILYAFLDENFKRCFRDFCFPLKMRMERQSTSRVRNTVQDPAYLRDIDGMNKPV
Cannabinoid receptor 2 (Homo sapiens), sequence (P34972 whole entry): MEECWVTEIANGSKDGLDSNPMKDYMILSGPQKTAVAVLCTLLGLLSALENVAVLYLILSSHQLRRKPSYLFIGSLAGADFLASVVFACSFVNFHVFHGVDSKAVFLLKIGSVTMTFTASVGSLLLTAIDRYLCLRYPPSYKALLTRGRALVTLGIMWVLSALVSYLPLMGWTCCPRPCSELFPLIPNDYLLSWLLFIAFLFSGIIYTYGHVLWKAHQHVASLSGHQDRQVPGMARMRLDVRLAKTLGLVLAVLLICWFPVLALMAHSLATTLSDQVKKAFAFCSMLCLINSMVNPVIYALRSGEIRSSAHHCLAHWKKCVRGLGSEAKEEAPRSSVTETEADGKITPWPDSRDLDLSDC

As usually defined, the Kp is tissue or fluid exposure divided by exposure in the circulation. For `CCN1CCN(c2cc3[nH]c(S[C@]4(C)CC[C@@H](NC(=O)OC)CC4)nc3cc2Cl)CC1`, the Kp at 1 h in data set [1] came out at 0.05. This compound showed a Drug uptake in the data set on Brain [2] of 1.11 nmol/g. Further, the concentration at 1 h in data set [3] was determined as 22.2 µM.

A word on the logD: it is the decadic logarithm of the distribution of all forms, ionised or not, between an organic phase and buffer at a given pH. As a reminder, the IC50 is the concentration that inhibits the measured activity by half. In data set [4], `CCN1CCN(c2cc3[nH]c(C(=O)[C@]4(C)CC[C@@H](NC(=O)OC)CC4)nc3cc2C)CC1` registered a logD of 3.1. Besides, the values for the IC50 (in data set [5]; at Nociceptin receptor [6]; on Nociceptin receptor [7]) were 3000 nM, 2 nM and 5.3 nM, respectively. In addition, the remaining at 0.5 h, 1 µM in data set [8] was 71%.

What is called half-life is the time needed for the level to fall by half in the phase considered. Broadly, the bioavailability is the share of a dose that reaches the circulation, judged against a reference dose that is usually intravenous. By inhibition is commonly meant the drop in the measured response relative to a control, in per cent. In general, Cmax refers to the highest concentration seen after dosing. With `CCN1CCN(c2cc3[nH]c(C(=O)[C@]4(C)CC[C@@](C)(O)CC4)nc3cc2Cl)CC1`, the half-life in data set [9] is 4 h; in [11] it was 0.62 h; in data set [24], 3.5 h. Further, the IC50 was more than 10000 nM in data set [10]; 20000 nM in data set [5]; more than 10000 nM on Mu-type opioid receptor; 1400 nM in data set [25]; 1.3 nM at Nociceptin receptor [7]. Also, the bioavailability in data set [12] was determined as 38%; in [15], 15%; in data set [16], 8%. The logD in [4] came out at 3.1. For the same compound, the inhibition in data set [13] was found to be 73%; in data set [14] it was 74%; in data set [18], 72%; in data set [23], 62%; in data set [28], 50%. In addition, in the data set on Canis familiaris, the Activity result was “Non-toxic”. Also, the clearance in data set [17] was 77 mL/min/kg; in [22] it was 22 mL/min/kg; in [27], 34 mL/min/kg. In [19], this compound had a concentration at 0.5 h of 1.08 µM. The same compound displayed a Cmax in data set [20] of 10.7 µM. For the same compound, in [21], the Kp at 0.5 h came out at 2.02. Moreover, in the data set with Rattus norvegicus, the outcome was Active. Also, the Drug uptake with Brain [26] is listed as 2.21 nmol/g. Also, the remaining at 0.5 h, 1 µM in data set [8] came to 82%.

In the case of `CCN1CCN(c2cc3[nH]c(C(=O)[C@]4(C)CC[C@](C)(O)CC4)nc3cc2Cl)CC1`, the values for the IC50 (in data set [5]; on Nociceptin receptor [6]) were 3100 nM and 27 nM, respectively.

Take `CCN1CCN(c2cc3[nH]c(S[C@]4(C)CC[C@@H](N(C)C(C)=O)CC4)nc3cc2Cl)CC1`: in data set [1], the Kp at 1 h turned out to be 0.09. This compound also had a Drug uptake with Brain [2] of 0.38 nmol/g. The same compound had a concentration at 1 h in [3] of 4.56 µM.

Take `CCN1CCN(c2cc3[nH]c(C(=O)C4(C)CCC(=O)CC4)nc3cc2Cl)CC1`: in [4], the logD is 3. Also, the IC50 in data set [5] is 8500 nM; on Nociceptin receptor [6], 9.9 nM; on Nociceptin receptor [7], 38 nM.

The compound `CCN1CCN(c2cc3[nH]c(C(=O)[C@]4(C)CC[C@@H](NC(=O)OC)CC4)nc3cc2Cl)CC1` gave a logD in [4] of 3.7. For the same compound, the IC50 in [5] amounted to 4900 nM; on Nociceptin receptor [6], 5.7 nM; on Nociceptin receptor [7], 7.5 nM. Also, the remaining at 0.5 h, 1 µM in data set [8] was 74%.

`CCN1CCN(c2cc3[nH]c(C(=O)[C@]4(CC)CC[C@@](C)(O)CC4)nc3cc2Cl)CC1` came in with a logD in data set [4] of 3.6. Further, the IC50 was determined as 0.8 nM on Nociceptin receptor [6] and 2.4 nM at Nociceptin receptor [7]. The remaining at 0.5 h, 1 µM in [8] is 57%.
